From PubChem BioAssay
OX1R antag-1 – blocks the human orexin 1 receptor; O43613; CHO/OX1R cells, Fluo-8 calcium fluorescence, orexin A; inhibition, % at 5 µM; hit rate 0.43% among 330,000; AID 434989;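 active means inhibition above its plate's threshold, mean inhibition of all tested compounds on the plate plus 3 SD, cut at about 37% in these data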;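 further: 0% = orexin A challenge wells and 100% = SB-334867-A antagonist wells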
CHO parental Ca – counter-screen for OX1R antagonists: effect in parental CHO cells | AID 463079 | inhibition, % at 5.6 µM | hit rate 0.63% among 330,000 | parental CHO-K1, ATP-induced calcium, Fluo-8 fluorescence;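 active means inhibition above that plate's mean sample inhibition plus 3 SD, cut at about 26% in these data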;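 further: 0% = ATP-challenged DMSO wells and 100% = DMSO wells without ATP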
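test system = CHO parental line | reagent = ATP stimulus | measured by = intracellular calcium via Fluo-8 no-wash fluorescent dye | control set = ATP and no-ATP DMSO wells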
GPR7 antag – human neuropeptides B/W receptor 1 antagonism; P48145; GPR7-expressing cells, fluorescence antagonist assay; inhibition, % at 4.4 µM; hit rate 1.1% among 290,000; AID 1861; in the data active means inhibition above about 16%, passing the limit was not always enough;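 further: cells stimulated with the agonist NPW; 0% = agonist with vehicle and 100% = vehicle without agonist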
Target sequence (P48145 whole entry, looked up): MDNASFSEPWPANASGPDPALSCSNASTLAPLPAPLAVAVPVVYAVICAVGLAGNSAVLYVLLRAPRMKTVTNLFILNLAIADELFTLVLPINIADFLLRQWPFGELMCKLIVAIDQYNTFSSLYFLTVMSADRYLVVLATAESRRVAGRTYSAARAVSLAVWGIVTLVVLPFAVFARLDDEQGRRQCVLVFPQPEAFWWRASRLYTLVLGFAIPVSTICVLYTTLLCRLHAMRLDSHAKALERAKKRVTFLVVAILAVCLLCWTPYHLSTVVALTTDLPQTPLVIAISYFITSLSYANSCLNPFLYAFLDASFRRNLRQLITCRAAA
GalR3 antag – antagonists of human GalR3. inhibition, % at 3 µM. HEK293 GalR3-CNG cAMP membrane potential fluorescence; galR3 body fused to GalR1 C-terminus. AID 651719. O60755. hit rate 0.44% among 360,000;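 active means inhibition above the screen-wide average plus 3 SD, cut at about 13% in these data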;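 further: forskolin and galanin both at EC90 stimulate the cells; cAMP rise reported by CNG channel membrane potential dye signal; 0% = forskolin plus galanin with DMSO and 100% = forskolin alone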
Target sequence (O60755 1-299 limits assumed): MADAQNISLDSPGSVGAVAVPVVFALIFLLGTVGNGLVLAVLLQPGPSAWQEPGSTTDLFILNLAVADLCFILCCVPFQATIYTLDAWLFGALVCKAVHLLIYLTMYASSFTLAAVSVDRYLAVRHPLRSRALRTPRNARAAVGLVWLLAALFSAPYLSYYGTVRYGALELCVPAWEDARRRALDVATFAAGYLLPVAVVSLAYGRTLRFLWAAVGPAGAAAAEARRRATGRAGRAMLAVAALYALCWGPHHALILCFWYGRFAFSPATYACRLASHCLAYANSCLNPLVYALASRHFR
OX1R antag-2 – blocks the human orexin 1 receptor; O43613; OX1R-expressing cells, FRET antagonist read-out; inhibition, % at 6.6 µM; hit rate 1.8% among 330,000; AID 485270; in the data active means inhibition mostly above about 38%, no sharp cut-off; inactive means mostly below about 40%;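 further: 0% = agonist challenge alone and 100% = reference antagonist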
GalR3 antag conf – confirmation of human galanin receptor 3 antagonists; hit rate 59% among 1,600; HEK293 GalR3 CNG cAMP biosensor, membrane potential fluorescence; galR3 fused to GalR1 carboxy tail; challenged with forskolin and galanin at EC90; shares compounds with GalR3 antag; inhibition, % at 3 µM;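 active means inhibition above the primary screen's cutoff, the mean inhibition of all screened compounds plus 3 SD, cut at about 13% in these data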;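 further: 0% = forskolin plus galanin and 100% = forskolin alone with DMSO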
HEK-CNG parental – parental cell agonism counter-screen for GalR3 antagonists | AID 652268 | shares compounds with GalR3 antag | hit rate 10% among 1,600 | HEK293-CNG parental cells, cAMP membrane potential fluorescence; normalised: DMSO wells 0%, forskolin wells 100% | activation, % at 3 µM; in the data active means activation above about 1.3%
* hit, by the source's call. Sampled rows, rich in hits. Any-hit rate of the full collection: about 3.1%.

How did Cc1ccc(C2c3[nH]c4ccccc4c3C[C@H]3C(=O)N(c4ccccc4C(=O)NCCCN4CCOCC4)C(=O)N23)cc1 (some centres not stated) do in these assays?
OX1R antag-1: -26; CHO parental Ca: -16; GPR7 antag: 8; GalR3 antag: 0; OX1R antag-2: 4

Results for O=C(NCCc1cn2ccccc2n1)c1ccccc1F ?
OX1R antag-1: -10; CHO parental Ca: -1; GPR7 antag: -6; GalR3 antag: -5; OX1R antag-2: 9

How did COCCNC(=O)/C(C#N)=C/c1c(N2CC(C)OC(C)C2)nc2ccccn2c1=O (configuration not stated) do in these assays?
OX1R antag-1: 6; CHO parental Ca: -5; GPR7 antag: -2; GalR3 antag: 25*; OX1R antag-2: 40; GalR3 antag conf: -1; HEK-CNG parental: 0

Results for COCCCNC(=O)c1ccc2nc3ccccc3c(=O)n2c1 ?
OX1R antag-1: -23; CHO parental Ca: -13; GPR7 antag: -4; GalR3 antag: -8; OX1R antag-2: 35

How did CCOC(=O)Cn1nc(C)c(NC(=O)COc2cccc(Cl)c2)c1C do in these assays?
OX1R antag-1: -3; CHO parental Ca: 11; GPR7 antag: -4; GalR3 antag: 21*; OX1R antag-2: 4; GalR3 antag conf: 0; HEK-CNG parental: 0

How did COc1ccccc1C(=O)Nc1ccc(C2=NNC(=O)CC2C)cc1 (configuration not stated) do in these assays?
OX1R antag-1: -31; CHO parental Ca: -11; GPR7 antag: -1; GalR3 antag: 73*; OX1R antag-2: 21; GalR3 antag conf: 73*; HEK-CNG parental: 0

How did Cc1oc(C(C)(C)C)cc1C(=O)Nc1cccc(/C=C/C(=O)O)c1 do in these assays?
OX1R antag-1: -3; CHO parental Ca: -7; GPR7 antag: 2; GalR3 antag: 3; OX1R antag-2: 12

What do the screens show for `COc1ccc(C(=O)C2CCCN(C(=O)c3ccoc3C)C2)cc1F` (configuration not stated)?
OX1R antag-1: -22; CHO parental Ca: -11; GPR7 antag: 6; GalR3 antag: 13*; OX1R antag-2: 17; GalR3 antag conf: 8; HEK-CNG parental: 0

Results for O=C(NCc1ccco1)C(=O)NN=Cc1ccccc1O ?
GalR3 antag: -7

How did CCc1ccccc1NC(=O)CN(C)C(=O)c1cc(C2CC2)nc2c1cnn2C(C)C do in these assays?
OX1R antag-1: -19; CHO parental Ca: -30; GalR3 antag: 1; OX1R antag-2: 1

How did Cc1ccc(-c2cc(NC(=O)Cc3c(C)[nH]c4ccccc34)ccc2Nc2cccnc2)cc1 do in these assays?
GalR3 antag: 0

How did CCCCCCCCCCCCCCCC[n+]1ccccc1 do in these assays?
GalR3 antag: -1

How did O=C(Nc1ccn(Cc2ccccc2F)n1)c1ccc(COc2ccc(Br)cc2)cc1 do in these assays?
OX1R antag-1: 33; CHO parental Ca: 11; GPR7 antag: -5; GalR3 antag: 97*; OX1R antag-2: 26; GalR3 antag conf: 106*; HEK-CNG parental: 0

How did CCCC[C@@H]1CC2=C(C(=O)OC(C)(C)O2)[C@@H](c2ccc(F)cc2)O1 do in these assays?
GalR3 antag: -5

Results for CC1CN(C)C(C)C/C1=N/Oc1ccccc1[N+](=O)[O-] (configuration not stated) ?
OX1R antag-1: 1; CHO parental Ca: -2; GPR7 antag: 0; GalR3 antag: 13*; OX1R antag-2: 27; GalR3 antag conf: 3; HEK-CNG parental: 0

How did Cc1cc2ccccn2c1C(=O)Nc1cccc(Cl)c1 do in these assays?
OX1R antag-1: -48; CHO parental Ca: -21; GPR7 antag: -12; GalR3 antag: 13*; OX1R antag-2: 16; GalR3 antag conf: 11; HEK-CNG parental: 0

What do the screens show for `O=C(C1COc2ccccc2O1)N1CCN(Cc2ccc(Br)cc2F)CC1` (configuration not stated)?
OX1R antag-1: -9; CHO parental Ca: 1; GPR7 antag: 16; GalR3 antag: -10; OX1R antag-2: 14

What do the screens show for `CCN(CC)S(=O)(=O)c1ccc2oc(SCC(=O)NC3CC3)nc2c1`?
OX1R antag-1: -13; CHO parental Ca: -13; GPR7 antag: -4; GalR3 antag: 4; OX1R antag-2: 6

Results for CCOC(=O)N1CCN(c2ncnc3c2[nH]c2ccc(OC)cc23)CC1 ?
OX1R antag-1: -17; CHO parental Ca: 3; GPR7 antag: 2; GalR3 antag: -4; OX1R antag-2: 12

How did O=C1Nc2ccc(Br)cc2/C1=C/C(=O)c1ccc2c(c1)OCO2 do in these assays?
OX1R antag-1: 5; CHO parental Ca: 11; GPR7 antag: 7; GalR3 antag: -2; OX1R antag-2: 7

What do the screens show for `CCc1nc2ccc(C(=O)N(C)CCCN(C)C)cn2c1N(CC)CCOC`?
GalR3 antag: -7

What do the screens show for `COc1ccc(CCN(C)C(=O)Cc2ccc(-c3ccccc3)cc2)cc1OC`?
OX1R antag-1: -9; CHO parental Ca: 16; GPR7 antag: 10; GalR3 antag: 35*; OX1R antag-2: 33; GalR3 antag conf: 63*; HEK-CNG parental: 0

Results for CCOC(=O)c1sc2ncnc(N3CCN(C(=O)OCC)CC3)c2c1C ?
OX1R antag-1: -10; CHO parental Ca: -7; GPR7 antag: -8; GalR3 antag: 15*; OX1R antag-2: 14; GalR3 antag conf: 21*; HEK-CNG parental: 0

What do the screens show for `COc1ccc(CN(C)S(=O)(=O)c2nnc(NC(=O)c3ccc(C)cc3)s2)cc1OC`?
OX1R antag-1: -29; CHO parental Ca: -11; GPR7 antag: 1; GalR3 antag: -1; OX1R antag-2: 10

Results for CCCCCc1ccc(OCCC[n+]2ccccc2)c(CCCCC)c1 ?
OX1R antag-1: 0; CHO parental Ca: 4; GPR7 antag: 6; GalR3 antag: 31*; OX1R antag-2: 3; GalR3 antag conf: 36*; HEK-CNG parental: 1.8*

What do the screens show for `C/C(=N\OCc1nc2ccccc2c(=O)n1/N=C/c1cc(C)cc([N+](=O)[O-])c1O)c1ccccc1`?
OX1R antag-1: -18; CHO parental Ca: -14; GPR7 antag: 8; GalR3 antag: 67*; OX1R antag-2: 47*; GalR3 antag conf: 70*; HEK-CNG parental: -1
